Experimental data from different studies.
Compare with care: the assays were run in different laboratories.
Target: Cannabinoid receptor 1 (CNR1, Homo sapiens, UniProt P21554)

SMILES | observed | action | method | cells | tested at | measurement | result
O=C1N=C(N2CCCCN2)S/C1=C\c1ccc(F)cc1O | ligand displacement | – | radioligand | – | 10 µM | inhibition | < 10%
CC(C)N1CCC[C@H]1CNC(=O)c1cn(C2CCCC2)c(=O)c2c1c1ccccc1n2C | ligand displacement | – | radioligand | – | 10 µM | inhibition | 48%
CN(CCN1CCC(OC(=O)Nc2ccccc2-c2ccccc2)CC1)C(=O)c1ccc(CN2CCC(C(N)=O)CC2)cc1 | ligand displacement | – | radioligand | – | 1 µM | inhibition | -3%
N#Cc1c(Oc2cccc(OS(=O)(=O)CCCC(F)(F)F)c2)cccc1C(F)(F)F | calcium signal | agonist | fluorescence | CHO | – | Emax | 39%
COc1ccc(S(=O)(=O)N2CCCCC2)cc1C | ligand displacement | – | radioligand | – | 10 µM | inhibition | < 30%
CCN(CC)CCCC[C@H](NC(=O)[C@H](CC(C)C)NC(=O)[C@H](C)NC(=O)[C@H](Cc1ccccc1)NC(=O)c1ccc(C(C)(C)C)cc1)C(=O)N[C@@H](CO)C(=O)OC | ligand displacement | – | radioligand | – | 10 µM | remaining binding | 113%
CCOC(=O)C(CC)(CCCSCCOCCOCCNc1ccc([N+](=O)[O-])c2nonc12)NC(=O)c1ccc(C2CC2)c(Cc2ccc(F)cc2)n1 (racemic) | cAMP | agonist | – | – | – | Emax | 126%
CC(C)C(NC(=O)c1nn(Cc2ccc(F)cc2)c2ccccc12)C(N)=O (centres unmarked) | calcium signal | agonist | fluorescence | – | – | Emax | 120%
c1ccc(C(NCCNC(c2ccccc2)c2ccccc2)c2ccccc2)cc1 | cell-free assay | – | – | – | 10 µM | inhibition | 102%
Clc1ccc2c(C3CCN(CCc4c[nH]c5ccccc45)CC3)c[nH]c2c1 | ligand displacement | – | radioligand | – | 10 µM | inhibition | -27%
COCc1c(-c2cc3cc(C)cc(OC)c3s2)c2c(N)ncnn2c1CN1CCNC(=O)C1 | ligand displacement | – | radioligand | – | 10 µM | inhibition | 26%
